Data reported in ChEMBL document CHEMBL5614377, “Structure-based mapping of the histone-binding pocket of KDM4D using functionalized tetrazole and pyridine core compounds” (Eur J Med Chem, 2024).

Legend:
[1] = molecular target: T1, Lysine-specific demethylase 4D (Homo sapiens, UniProt Q6B0I6); test: Binding affinity to N-terminal His-6-tagged human KDM4D catalytic domain (1 to 342 residues) assessed as dissociation constant by isothermal titration calorimetry analysis
T1 sequence (Q6B0I6 whole entry): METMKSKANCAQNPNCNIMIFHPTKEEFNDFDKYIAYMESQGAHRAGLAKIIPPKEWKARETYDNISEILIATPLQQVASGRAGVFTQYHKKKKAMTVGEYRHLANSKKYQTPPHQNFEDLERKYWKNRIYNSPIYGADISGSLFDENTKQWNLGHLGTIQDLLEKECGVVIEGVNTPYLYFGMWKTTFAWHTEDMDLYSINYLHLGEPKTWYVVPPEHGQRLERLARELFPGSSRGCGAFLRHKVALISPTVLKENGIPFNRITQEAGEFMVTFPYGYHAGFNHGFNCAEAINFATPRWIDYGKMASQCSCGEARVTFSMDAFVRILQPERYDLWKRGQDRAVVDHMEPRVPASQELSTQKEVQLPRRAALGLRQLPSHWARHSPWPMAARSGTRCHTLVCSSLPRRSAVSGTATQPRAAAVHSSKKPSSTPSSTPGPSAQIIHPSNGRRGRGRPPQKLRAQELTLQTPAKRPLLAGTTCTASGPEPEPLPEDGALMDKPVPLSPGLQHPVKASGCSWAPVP
Method in brief: (§1)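 Human KDM4D catalytic domain (residues 1–342) expressed with N-terminal His6-tag, purified by metal affinity chromatography; tag removed by TEV protease for affinity tests, then size-exclusion. Protein concentration measured by A280. ITC at 20 °C in 10 mM HEPES pH 7.5, 0.5 M NaCl, 5% glycerol, 1 mM TCEP. Ligands diluted from DMSO stocks to 0.4–1% final DMSO, with protein DMSO-matched. Ligand titrated into protein in the cell in 13 or 19 injections of 2–3 μL, 180 s spacing, 5 s filter. Two or three runs per ligand. Thermodynamic parameters obtained by baseline adjustment, peak integration, heat normalization per mole of ligand, and fitting.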

[2] = molecular target: T2, Lysine-specific demethylase 4D (Homo sapiens) (UniProt Q6B0I6); test: Binding affinity to N-terminal His-6-tagged human KDM4D catalytic domain (1 to 342 residues) assessed as change in gibbs free energy by isothermal titration calorimetry analysis; method in brief: as §1
T2 sequence (whole entry): T1 sequence (Q6B0I6 whole entry)

[3] = molecular target: T2, Lysine-specific demethylase 4D (Homo sapiens); test: Binding affinity to N-terminal His-6-tagged human KDM4D catalytic domain (1 to 342 residues) assessed as change in entropy by isothermal titration calorimetry analysis; method in brief: as §1
[4] = molecular target: T2, Lysine-specific demethylase 4D (Homo sapiens); test: Binding affinity to N-terminal His-6-tagged human KDM4D catalytic domain (1 to 342 residues) assessed as change in enthalpy by isothermal titration calorimetry analysis; method in brief: as §1

NNC(=O)[C@H](NC(=O)CCCCc1ccccc1)c1nnn[nH]1
Kd [1]: 509 µM | deltaG [2]: -4.42 kcal/mol | -TdeltaS [3]: -12.9 kcal/mol | deltaH [4]: 8.5 kcal/mol

O=C(O)c1ccnc(NCCCO)c1
Kd [1]: 55.9 µM | deltaG [2]: -5.7 kcal/mol | -TdeltaS [3]: -4.05 kcal/mol | deltaH [4]: -1.65 kcal/mol

CS(=O)(=O)NCCNc1cc(C(=O)O)ccn1
Kd [1]: 35.5 µM | deltaG [2]: -5.97 kcal/mol | -TdeltaS [3]: -1.35 kcal/mol | deltaH [4]: -4.6 kcal/mol

O=C(NO)c1cc(-c2nnn[nH]2)ccn1
Kd [1]: 0.55 µM | deltaG [2]: -8.4 kcal/mol | -TdeltaS [3]: -13.7 kcal/mol | deltaH [4]: 5.3 kcal/mol
